Efflux pump mplx: inhibitors of Candida efflux pumps in yeast, primary screen, S. cerevisiae, Nile Red, multiplex; S. cerevisiae Candida pump triplex; inhibition, % at 10 µM; 330,000 compounds, 0.44% hits;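 active = plate passing quality check with inhibition over a set limit, or well fluorescence over plate mean plus 4 SD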;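 note: Nile Red retained in pooled yeast measured as flow cytometry median fluorescence; 0% = buffer negative control and 100% = Enniatin B positive control; higher means more Nile Red kept so more efflux inhibition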
Pemphigus Ab inh: inhibitors of pemphigus antibody binding to DSG3, primary screen, biochemical, bead-based, flow cytometry, scFv-GFP | Desmoglein-3 (Homo sapiens), P32926 | DSG3-coupled beads, scFv-anti-DSG3-GFP binding; hits give low values | binding (percent of control), % at 10 µM | 310,000 compounds, 0.48% hits | AID 588358, 2011;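 active = binding more than 3 SD below its plate's average and above zero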;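 note: hits lower antibody fragment binding to DSG3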
Arrestin-AP2 inh: inhibitors of beta-arrestin/AP2 binding, primary screen, biochemical, GPCR trafficking, flow cytometry; beta-arrestin 1 C-terminal peptide binding to AP2 beta2-adaptin appendage (human); FITC-arrestin peptide / GST-AP2 beads; AP2 beta2 appendage carries R879A mutation; inhibition, % at 10 µM; 340,000 compounds, 0.31% hits; AID 504490, 2011;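 active = inhibition above a set limit, near 3 SD of compounds lacking own fluorescence, cut at about 54% in these data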;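 note: plate controls were DMSO wells for no effect and 5 µM unlabelled arrestin peptide for full effect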
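System: GST-AP2 R879A glutathione beads; medium: PBS, Tween 20 0.05%, BSA 0.1%; reagent: fluorescein-tagged arrestin peptide at 50 nM final; schedule: pre-incubation 12 min, peptide binding 1 h, room temperature; detection: flow cytometry, FL1 (488/535 nm); read-out: inhibition as reduced fluorescein signal on beads, percent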
Neddyl block: inhibitors of cullin neddylation, primary screen, biochemical, TR-FRET, uHTS, NAE and Ubc12 | inhibition, % at 25 µM | 360,000 compounds, 0.58% hits; in the data active = inhibition above about 36%
Target sequence (P61081 whole entry, looked up): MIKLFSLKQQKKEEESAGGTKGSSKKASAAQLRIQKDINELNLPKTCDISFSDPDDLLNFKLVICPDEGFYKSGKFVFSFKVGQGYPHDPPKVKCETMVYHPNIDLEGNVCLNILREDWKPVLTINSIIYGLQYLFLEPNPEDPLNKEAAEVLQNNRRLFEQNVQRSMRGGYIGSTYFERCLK
Target sequence (Q13564 whole entry, looked up): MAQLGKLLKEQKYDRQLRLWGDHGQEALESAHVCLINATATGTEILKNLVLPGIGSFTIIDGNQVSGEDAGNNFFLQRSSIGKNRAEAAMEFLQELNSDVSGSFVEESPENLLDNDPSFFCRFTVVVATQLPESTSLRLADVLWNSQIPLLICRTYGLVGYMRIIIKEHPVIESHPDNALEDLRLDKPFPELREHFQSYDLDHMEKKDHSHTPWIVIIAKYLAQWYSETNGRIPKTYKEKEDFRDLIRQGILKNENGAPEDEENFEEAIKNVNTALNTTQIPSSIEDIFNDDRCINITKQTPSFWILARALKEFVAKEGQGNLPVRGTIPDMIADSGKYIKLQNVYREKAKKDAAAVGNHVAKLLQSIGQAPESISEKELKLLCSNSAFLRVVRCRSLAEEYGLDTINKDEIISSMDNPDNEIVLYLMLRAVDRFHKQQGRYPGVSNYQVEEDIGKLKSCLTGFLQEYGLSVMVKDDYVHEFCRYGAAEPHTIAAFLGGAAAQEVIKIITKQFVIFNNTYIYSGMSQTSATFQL
Arr-AP2 CP1: inhibitors of arrestin peptide binding to AP2, confirmation, biochemical, cherry pick 1, flow cytometry beads | shares compounds with Arrestin-AP2 inh | GST-AP2 beads, FITC arrestin peptide binding; GST-fused beta2-adaptin appendage, R879A mutant | inhibition, % at 10 µM | 1,300 compounds, 2% hits | AID 504908, 2011;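 active = inhibition above a set limit, roughly 3 SD of non-fluorescent compound noise, cut at about 38% in these data; inactive = inhibition at or below that limit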;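 note: loss of bead fluorescence from 50 nM FITC arrestin peptide bound to appendage; 0% = negative control wells and 100% = excess unlabelled arrestin peptide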
GST-FITC bead: GST-fluorescein capture on glutathione beads, confirmation, artefact control for arrestin-AP2 inhibitor project, biochemical, cherry pick 1, flow cytometry. 1,300 compounds, 2% hits. inhibition, % at 10 µM. GST-fluorescein binding to GSH beads, fluorescence, counter-screen. AID 588338, 2011. shares compounds with Arrestin-AP2 inh;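 active = inhibition above 50%, about 3 SD of the inhibition seen with non-fluorescent compounds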;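 note: fluorescein maleimide labelled GST captured on 4 micron glutathione beads; higher means more loss of bead fluorescence from quenching or blocked binding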
Numbers without * were called inactive. Compounds with a hit are over-represented: about 1.7% of the library has one in this group of screens.

Cc1nn(C)c(C(=O)NN)c1Cl was read as Efflux pump mplx 0.0, Pemphigus Ab inh 105.3, Arrestin-AP2 inh 10.3 and Neddyl block 3.3.
`COc1cc(C(=O)OCC(=O)Nc2nnc(-c3ccccc3)o2)cc(OC)c1OC` gave Efflux pump mplx 0.0, Pemphigus Ab inh 105.9, Arrestin-AP2 inh 55.0*, Neddyl block 13.1, Arr-AP2 CP1 -5.8 and GST-FITC bead -7.7.
Screening COc1ccc(S(=O)(=O)NC2CCCCC2)cc1-n1cnnn1 returned Efflux pump mplx 0.1, Pemphigus Ab inh 99.4, Arrestin-AP2 inh 56.3*, Neddyl block 7.8, Arr-AP2 CP1 -5.7 and GST-FITC bead -8.8.
Screening COc1ccc(/C=N/NC(=O)c2cc3c(ccc4ccccc43)o2)cc1OC returned Efflux pump mplx -0.2, Pemphigus Ab inh 122.7 and Arrestin-AP2 inh 24.7.
`COc1ccc(CCC(=O)N2CCN(S(=O)(=O)c3cccc(Cl)c3)CC2)cc1` gave Efflux pump mplx 0.0, Pemphigus Ab inh 101.0, Arrestin-AP2 inh 56.1*, Neddyl block 10.5, Arr-AP2 CP1 -7.6 and GST-FITC bead 0.2.
`COc1ccccc1CNC(=O)COC(=O)c1c(C)nn(-c2ccccc2)c1Cl` gave Efflux pump mplx 0.0, Pemphigus Ab inh 108.9, Arrestin-AP2 inh 67.0*, Neddyl block -1.7, Arr-AP2 CP1 -13.4 and GST-FITC bead -1.9.
Cc1ccc(CNC(=O)CS(=O)(=O)c2cn(CC(=O)N3CCOCC3)c3ccccc23)cc1 was read as Efflux pump mplx -0.2, Pemphigus Ab inh 112.3, Arrestin-AP2 inh 60.0*, Neddyl block -3.3, Arr-AP2 CP1 -0.9 and GST-FITC bead -12.4.
Screening O=C(COC(=O)c1ccc(Cl)c(S(=O)(=O)N2CCCCC2)c1)NC1CCCCC1 returned Pemphigus Ab inh 103.1 and Neddyl block -9.0.
Screening O=C(Nc1cccc(C(=O)N2CCOCC2)c1)C1CCCCC1 returned Neddyl block 0.8.
COC(=O)Cn1c(=NC(=O)c2cc(-c3cccs3)nc3ccccc23)sc2cc(S(N)(=O)=O)ccc21 was read as Efflux pump mplx -0.4, Pemphigus Ab inh 77.1, Arrestin-AP2 inh 63.4*, Neddyl block -1.2, Arr-AP2 CP1 0.1 and GST-FITC bead -6.5.
COC(=O)c1ccc(NC(=O)CN2C(=O)C3C4C=CC(C4)C3C2=O)cc1 (centres undefined) was read as Efflux pump mplx -0.2, Pemphigus Ab inh 100.3, Arrestin-AP2 inh 59.1*, Neddyl block 0.5, Arr-AP2 CP1 8.4 and GST-FITC bead -4.7.
Screening CCOc1ccc(S(=O)(=O)Nc2ccc(O)c(Sc3ncn[nH]3)c2)cc1 returned Efflux pump mplx -0.1, Pemphigus Ab inh 108.2, Arrestin-AP2 inh 5.7 and Neddyl block 0.0.
Screening COc1ccc(NC(=O)/C(C#N)=C\C=C\c2ccco2)cc1 returned Efflux pump mplx -0.1, Pemphigus Ab inh 92.6, Arrestin-AP2 inh 71.6*, Neddyl block 8.7, Arr-AP2 CP1 -10.8 and GST-FITC bead 1.7.
`COc1cc2[nH]c(=O)c(C(=O)NCc3ccc(F)cc3)c(O)c2cc1OC` gave Efflux pump mplx -0.1, Pemphigus Ab inh 100.5, Arrestin-AP2 inh 6.7 and Neddyl block -161.2.
CCc1cc(Cn2nc(-c3ccccc3C)cc2C(=O)O)on1 was read as Efflux pump mplx -0.2, Pemphigus Ab inh 101.0, Arrestin-AP2 inh 6.2 and Neddyl block -2.0.
Screening C=CCc1c(Cl)nc(C)nc1NCc1ccccc1 returned Efflux pump mplx 0.4, Pemphigus Ab inh 110.4, Arrestin-AP2 inh 9.6 and Neddyl block 15.2.

Source: PubChem (several laboratories)
